Experimental findings from ChEMBL document CHEMBL3272089, “Synthesis and antitumor activity of dihydro-5-azacytidine, a hydrolytically stable analogue of 5-azacytidine” (J Med Chem, 1977) are described below.

The structures appear in SMILES notation. The source made the active and inactive calls. The rule behind the calls is not given here.

The subject of data set [1] is Mus musculus. The experiment in a line: Toxicity in ip dosed mouse allografted with mouse B16 cells assessed as dose required for optimal activity administered qd from day 1 to day 9 post tumor implantation. The following applies: in vivo. Format: organism-based. The gist of the method:
(§1)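 Tumour cells were implanted ip (intracerebrally for IC-L1210), with the compound given in 0.9% saline ip, or orally to nonfasting mice in PO-L1210. Dose–response series each halved the preceding dose, expressed as mg/kg per injection. Activity was read as % increase in life-span (% ILS) over untreated controls, and from this the minimum, optimal and maximum active doses were taken.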

Data set [2] in a line: Solubility of the compound in water at pH 6. Format: physicochemical.
For data set [3], the system named is B16. Kind of data set: Antitumor activity against mouse B16 cells allografted in ip dosed mouse assessed as increase in life span at optimal dose administered qd from day 1 to day 9 post tumor implantation relative to control. Type of data set: functional.
The subject of data set [4] is L1210. The experiment in a line: Antitumor activity against mouse L1210 cells allografted in ip dosed mouse assessed as increase in life span at optimal dose administered qd from day 1 to day 9 post intracerebral tumor implantation relative to control. Format: functional. The gist of the method: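 L1210 cells implanted intracerebrally in mice. Drug given ip in 0.9% saline, dose-response in twofold dose steps (mg/kg per injection). Antitumor effect as % increase in life-span over untreated controls at the optimal dose. Test minus control body-weight change recorded on day 5.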

The subject of data set [5] is L1210. The experiment in a line: Antitumor activity against mouse L1210 cells allografted in ip dosed mouse assessed as dose required for minimal activity administered qd from day 1 to day 9 post tumor implantation. Type of data set: functional. Particulars: read-out: MED. The gist of the method: as §1
In data set [6] the test system is P388. The experiment in a line: Antitumor activity against mouse P388 cells allografted in ip dosed mouse assessed as dose required for maximal activity administered qd from day 1 to day 9 post tumor implantation. Type of data set: functional. An outline of the steps: as §1
Data set [7] has as its system B16. Kind of data set: Antitumor activity against mouse B16 cells allografted in ip dosed mouse assessed as change in body weight at optimal dose administered qd from day 1 to day 9 post tumor implantation measured on day 5 relative to control. Format: functional. An outline of the steps:
(§2)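 Mice bearing tumour cells implanted ip (intracerebrally in the IC-L1210 system) got compound in 0.9% saline ip on the stated schedule, or orally to nonfasting animals in the PO-L1210 system. Day-1 dosing, per day, or every 6 h counted from implantation. The value is the difference in average body weight change (g) on day 5 between the optimal-dose group (T) and controls (C).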

The test system of data set [8] is P388. Kind of data set: Antitumor activity against mouse P388 cells allografted in ip dosed mouse assessed as change in body weight at optimal dose administered qd from day 1 to day 9 post tumor implantation measured on day 5 relative to control. Type of data set: functional. The gist of the method:
as §2

Data set [9] concerns P388. The experiment in a line: Antitumor activity against mouse P388 cells allografted in ip dosed mouse assessed as increase in life span at optimal dose administered qd from day 1 to day 9 post tumor implantation relative to control. Format: functional.
In data set [10] the test system is L1210. The experiment in a line: Antitumor activity against 5-azacytidine-resistant mouse L1210 cells allografted in ip dosed mouse assessed as change in body weight at optimal dose administered qd from day 1 to day 9 post tumor implantation measured on day 5 relative to control. Type of data set: functional. An outline of the steps: as §2
The subject of data set [11] is Mus musculus. The experiment in a line: Toxicity in ip dosed mouse allografted with 5-azacytidine-resistant mouse L1210 cells assessed as dose required for optimal activity administered qd from day 1 to day 9 post tumor implantation. Format: organism-based. The following applies: in vivo. The gist of the method:
as §1

Data set [12] relates to L1210. Kind of data set: Antitumor activity against mouse L1210 cells allografted in ip dosed mouse assessed as increase in life span at optimal dose administered every 6 hrs on day 1, 5 and 9 post tumor implantation relative to control. Type of data set: functional. The gist of the method: (§3)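 L1210 leukemia cells implanted ip in mice. Drug given ip in 0.9% saline: day 1 only (QD1); days 1, 5, 9 (Q4D); every 6 h on days 1, 5, 9 (Q4D(Q6H)); or days 1-9 (QD1-9). Dose-response run in twofold steps, dose in mg/kg per injection. % ILS versus untreated controls at the optimal dose. Toxicity taken as test minus control body-weight change on day 5.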

Data set [13] deals with L1210. The experiment in a line: Antitumor activity against mouse L1210 cells allografted in po dosed mouse assessed as dose required for minimal activity administered qd from day 1 to day 9 post tumor implantation. Particulars: read-out: MED. Format: functional. The gist of the method: as §1
Data set [14] relates to Mus musculus. The experiment in a line: Toxicity in ip dosed mouse allografted with mouse P388 cells assessed as dose required for optimal activity administered qd from day 1 to day 9 post tumor implantation. Type of data set: organism-based. Particulars: in vivo. An outline of the steps:
as §1

Data set [15] concerns L1210. Kind of data set: Antitumor activity against mouse L1210 cells allografted in ip dosed mouse assessed as increase in life span at optimal dose administered qd from day 1 to day 9 post tumor implantation relative to control. Type of data set: functional. The gist of the method:
as §3

Data set [16] concerns L1210. Kind of data set: Antitumor activity against mouse L1210 cells allografted in ip dosed mouse assessed as dose required for maximal activity administered qd from day 1 to day 9 post intracerebral tumor implantation. Format: functional. An outline of the steps: as §1
Data set [17] relates to L1210. The experiment in a line: Antitumor activity against mouse L1210 cells allografted in po dosed mouse assessed as dose required for maximal activity administered qd from day 1 to day 9 post tumor implantation. Type of data set: functional. The gist of the method: as §1
Data set [18] can be described thus: Chemical stability in 1 N ammonium hydroxide solution at room temperature after 7 days. Type of data set: physicochemical. Particulars: 168 h. An outline of the steps:
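The compound was stored 7 days at room temperature in 1 N ammonium hydroxide, then recovered and checked as the free base.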

Data set [19] relates to Mus musculus. Kind of data set: Toxicity in ip dosed mouse allografted with mouse L1210 cells assessed as dose required for optimal activity administered qd on day 1, 5 and 9 post tumor implantation. Particulars: in vivo. Format: organism-based. An outline of the steps: as §1
The subject of data set [20] is P388. The experiment in a line: Antitumor activity against mouse P388 cells allografted in ip dosed mouse assessed as dose required for minimal activity administered qd from day 1 to day 9 post tumor implantation. Type of data set: functional. Particulars: read-out: MED. The gist of the method:
as §1

In data set [21] the test system is L1210. Kind of data set: Cytotoxicity against mouse L1210 cells assessed as cessation of growth in presence of cytidine. Format: functional, cell-based.
Data set [22] is described as follows: Drug degradation in 1 N ammonium hydroxide solution assessed as l-beta-D-Ribofuranosyl-3-guanylurea level. Format: physicochemical.
Data set [23] relates to L1210. The experiment in a line: Cytotoxicity against mouse L1210 cells assessed as cessation of growth. Type of data set: functional, cell-based.
The test system of data set [24] is B16. Kind of data set: Antitumor activity against mouse B16 cells allografted in ip dosed mouse assessed as dose required for minimal activity administered qd from day 1 to day 9 post tumor implantation. Type of data set: functional. The following applies: read-out: MED. An outline of the steps: as §1
Data set [25] can be described thus: Drug degradation in lactated Ringer's solution at 25 degC after 4.7 hrs. Particulars: read-out: Drug degradation. Type of data set: physicochemical.
For data set [26], the system named is L1210. Kind of data set: Cytotoxicity against mouse L1210 cells assessed as cessation of growth in presence of uridine. Format: functional, cell-based.
A short description of data set [27]: Half life of the compound at 25 degC at pH 7 by HPLC analysis. Format: physicochemical.

As for `Cl.NC1=NC(=O)N([C@@H]2O[C@H](CO)[C@@H](O)[C@H]2O)CN1`, the Activity in the data set on Mus musculus [1] is 100 mg/kg; in the data set on B16 [7], -3.3 g; in the data set on P388 [8] it was -4.3 g; in the data set with L1210 [10], 0.1 g; in the data set with Mus musculus [11], 25 mg/kg; in the data set with Mus musculus [14], 100 mg/kg. The Activity in the data set on Mus musculus [19] was 600 mg/kg. Moreover, the solubility (usually how much of the substance goes into solution per volume) in [2] was found to be 40 mg/mL. For the same molecule, the ILS (as a rule, how much longer treated animals lived than controls) is 19% with B16 [3]; 46% in the data set with L1210 [4]; 85% with P388 [9]; 68% in the data set with L1210 [12]; 116% in the data set with L1210 [15]. The minimal effective dose stood at 3.13 mg/kg in the data set with L1210 [5], 200 mg/kg in the data set with L1210 [13] and 12.5 mg/kg in the data set with P388 [20]. For the same molecule, the MAD with P388 [6] is 200 mg/kg; in the data set on L1210 [16] it was 100 mg/kg; with L1210 [17], 400 mg/kg. Also, in data set [18], the Stability result was “Stable”.
As to `Nc1ncn([C@@H]2O[C@H](CO)[C@@H](O)[C@H]2O)c(=O)n1` [AZACITIDINE], the Activity in the data set on Mus musculus [1] is 3 mg/kg; in the data set on B16 [7] it was 1.5 g; in the data set on P388 [8], -4.3 g; in the data set on Mus musculus [14], 3 mg/kg; with Mus musculus [19] it was 10 mg/kg. Also, the outcome in the data set with L1210 [21] and in the data set on L1210 [26] was inactive. The ILS was 20% in the data set on B16 [3]; 28% in the data set with L1210 [4]; 127% in the data set on P388 [9]; 126% in the data set with L1210 [12]; 128% in the data set on L1210 [15]. Besides, in data set [22], the Stability entry is listed as “Unstable”. Further, the minimal effective dose in the data set with L1210 [5] turned out to be 0.75 mg/kg; with B16 [24] it was 1.5 mg/kg; in the data set with L1210 [13] it was 1.56 mg/kg; in the data set on P388 [20] it was 0.75 mg/kg. The results for the MAD with P388 [6], in the data set with L1210 [16] and in the data set with L1210 [17] were 3 mg/kg, 0.75 mg/kg and 25 mg/kg, respectively. The outcome in the data set on L1210 [23] was Active. The degraded at 4.7 h in data set [25] came out at 15%. Further, in [27], the half-life – broadly, how long it takes for the measured level to halve – is 48 h.
